Measured values gathered from unrelated publications.
Lines come from different studies, so protocols differ.
ADRB2: Beta-2 adrenergic receptor (ADRB2, Homo sapiens, UniProt P07550)

| Structure (SMILES) | target | observed | action | technique | notes | endpoint | value |
| --- | --- | --- | --- | --- | --- | --- | --- |
| CC(Cc1ccc2c(c1)OCO2)NCC(O)c1ccc(O)c(O)c1 (stereo not drawn) | ADRB2 | β-arrestin recruitment | agonist | – | – | EC50 | 0.00631 µM |
| NCC(O)c1ccc(O)c(O)c1F (stereo not drawn) | Beta-2 adrenergic receptor (ADRB2, Homo sapiens, UniProt P07550, N293A) | ligand displacement | – | radioligand | cell membranes | Ki | 319 µM |
| CCC1(COCc2ccccc2F)CCC(C)(C)O1 (stereo not drawn) | ADRB2 | calcium signal | agonist | fluorescence | – | EC50 | 17 µM |
| CCOc1ccccc1OCCN[C@H](C)Cc1ccc(OC)c(S(N)(=O)=O)c1 | ADRB2 | ligand displacement | – | radioligand | – | IC50 | 2.2 µM |
| CC(N)Cc1c[nH]c2ccc(OCc3cccs3)cc12 (stereo not drawn) | ADRB2 | ligand displacement | – | radioligand | cell membranes | IC50 | 9.42 µM |
| CN1CCC(=C2c3ccccc3CCc3sccc32)CC1 | ADRB2 | ligand displacement | – | radioligand | – | IC50 | 5.8 µM |
| COc1ccc(OC)c(C(O)C(C)N)c1 (stereo not drawn) | ADRB2 | ligand displacement | – | radioligand | cell membranes | IC50 | 12.3 µM |
| NCC(O)c1cc(O)c(O)cc1F (stereo not drawn) | Beta-2 adrenergic receptor (ADRB2, Homo sapiens, UniProt P07550, N293Q) | ligand displacement | – | radioligand | cell membranes | Ki | 3330 µM |
| C[C@H](N)Cn1ncc2ccc3c(c21)CCCO3 | ADRB2 | cAMP | agonist | – | – | EC50 | > 100 µM |
